# Experimental data: ChEMBL document CHEMBL5058577, “EUbOPEN Chemogenomics Library 2 (Multiplex)” (2022)
# Test system: Fibroblast
# Test: Multiplex assay against human fibroblast
# Assay type: toxicity, cell-based
# In short: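 Phenotypes for tubulin, mitochondrial mass and membrane permeability are expressed as per cents of healthy-nucleus cells. Cells were stained live at seeding with Hoechst33342, BioTracker Green Microtubule Cytoskeleton Dye, MitoTracker Red and Annexin V Alexa Fluor 680, then imaged after compound addition on a CQ1 microscope at 37°C and 5% CO2. Machine-learning gating in CellPathfinder separated Hoechst high-intensity objects from normal cells, divided normal cells by nuclear state (healthy, pyknosed, fragmented) and divided pyknosed cells into mitotic or apoptotic.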
# [1] = 12 h, 1 µM, compound concentration 1 uM, replicate 1
# [2] = 12 h, 1 µM, compound concentration 1 uM, replicate 2
# [3] = 12 h, 10 µM, compound concentration 10 uM, replicate 1
# [4] = 12 h, 10 µM, compound concentration 10 uM, replicate 2
# [5] = 24 h, 1 µM, compound concentration 1 uM, replicate 1
# [6] = 24 h, 1 µM, compound concentration 1 uM, replicate 2
# [7] = 24 h, 10 µM, compound concentration 10 uM, replicate 1
# [8] = 24 h, 10 µM, compound concentration 10 uM, replicate 2
# [9] = 48 h, 1 µM, compound concentration 1 uM, replicate 1
# [10] = 48 h, 1 µM, compound concentration 1 uM, replicate 2
# [11] = 48 h, 10 µM, compound concentration 10 uM, replicate 1
# [12] = 48 h, 10 µM, compound concentration 10 uM, replicate 2
smiles,measurement,setting,value
COc1ccc2[nH]c(I)c(CCNC(C)=O)c2c1 [IODOMELATONIN],Population Apoptotic (%),[1],53%
same,Population Fragmented Nuclei (%),[1],15%
same,Population Healthy Nuclei (%),[1],64%
same,Population Hoechst High Intensity Objects (%),[1],2%
same,Population Membrane Permeable-Phenotype (%),[1],4%
same,Population Mitochondria Different-Phenotype (%),[1],4%
same,Population Mitotic Cells (%),[1],46%
same,Population Normal (%),[1],97%
same,Population Pyknosed Nuclei (%),[1],19%
same,Population Tubulin-Different-Phenotype (%),[1],28%
same,Total Cell Count,[1],137
same,Population Apoptotic (%),[2],32%
same,Population Fragmented Nuclei (%),[2],23%
same,Population Healthy Nuclei (%),[2],60%
same,Population Hoechst High Intensity Objects (%),[2],5%
same,Population Membrane Permeable-Phenotype (%),[2],7%
same,Population Mitochondria Different-Phenotype (%),[2],3%
same,Population Mitotic Cells (%),[2],68%
same,Population Normal (%),[2],94%
same,Population Pyknosed Nuclei (%),[2],15%
same,Population Tubulin-Different-Phenotype (%),[2],33%
same,Total Cell Count,[2],173
same,Population Apoptotic (%),[3],35%
same,Population Fragmented Nuclei (%),[3],14%
same,Population Healthy Nuclei (%),[3],64%
same,Population Hoechst High Intensity Objects (%),[3],2%
same,Population Membrane Permeable-Phenotype (%),[3],2%
same,Population Mitochondria Different-Phenotype (%),[3],6%
same,Population Mitotic Cells (%),[3],64%
same,Population Normal (%),[3],97%
same,Population Pyknosed Nuclei (%),[3],21%
same,Population Tubulin-Different-Phenotype (%),[3],20%
same,Total Cell Count,[3],148
same,Population Apoptotic (%),[4],30%
same,Population Fragmented Nuclei (%),[4],38%
same,Population Healthy Nuclei (%),[4],44%
same,Population Hoechst High Intensity Objects (%),[4],3%
same,Population Membrane Permeable-Phenotype (%),[4],5%
same,Population Mitochondria Different-Phenotype (%),[4],0%
same,Population Mitotic Cells (%),[4],69%
same,Population Normal (%),[4],96%
same,Population Pyknosed Nuclei (%),[4],17%
same,Population Tubulin-Different-Phenotype (%),[4],43%
same,Total Cell Count,[4],157
same,Population Apoptotic (%),[5],62%
same,Population Fragmented Nuclei (%),[5],16%
same,Population Healthy Nuclei (%),[5],63%
same,Population Hoechst High Intensity Objects (%),[5],0%
same,Population Membrane Permeable-Phenotype (%),[5],0%
same,Population Mitochondria Different-Phenotype (%),[5],7%
same,Population Mitotic Cells (%),[5],37%
same,Population Normal (%),[5],99%
same,Population Pyknosed Nuclei (%),[5],20%
same,Population Tubulin-Different-Phenotype (%),[5],27%
same,Total Cell Count,[5],134
same,Population Apoptotic (%),[6],57%
same,Population Fragmented Nuclei (%),[6],26%
same,Population Healthy Nuclei (%),[6],57%
same,Population Hoechst High Intensity Objects (%),[6],5%
same,Population Membrane Permeable-Phenotype (%),[6],6%
same,Population Mitotic Cells (%),[6],42%
same,Population Normal (%),[6],94%
same,Population Pyknosed Nuclei (%),[6],15%
same,Population Tubulin-Different-Phenotype (%),[6],39%
same,Total Cell Count,[6],176
same,Population Apoptotic (%),[7],35%
same,Population Fragmented Nuclei (%),[7],16%
same,Population Healthy Nuclei (%),[7],58%
same,Population Hoechst High Intensity Objects (%),[7],2%
same,Population Membrane Permeable-Phenotype (%),[7],1%
same,Population Mitochondria Different-Phenotype (%),[7],4%
same,Population Mitotic Cells (%),[7],64%
same,Population Normal (%),[7],97%
same,Population Pyknosed Nuclei (%),[7],24%
same,Population Tubulin-Different-Phenotype (%),[7],30%
same,Total Cell Count,[7],143
same,Population Apoptotic (%),[8],24%
same,Population Fragmented Nuclei (%),[8],38%
same,Population Healthy Nuclei (%),[8],41%
same,Population Hoechst High Intensity Objects (%),[8],4%
same,Population Membrane Permeable-Phenotype (%),[8],10%
same,Population Mitochondria Different-Phenotype (%),[8],1%
same,Population Mitotic Cells (%),[8],75%
same,Population Normal (%),[8],95%
same,Population Pyknosed Nuclei (%),[8],20%
same,Population Tubulin-Different-Phenotype (%),[8],40%
same,Total Cell Count,[8],149
same,Population Apoptotic (%),[9],76%
same,Population Fragmented Nuclei (%),[9],16%
same,Population Healthy Nuclei (%),[9],64%
same,Population Hoechst High Intensity Objects (%),[9],3%
same,Population Membrane Permeable-Phenotype (%),[9],0%
same,Population Mitochondria Different-Phenotype (%),[9],4%
same,Population Mitotic Cells (%),[9],23%
same,Population Normal (%),[9],96%
same,Population Pyknosed Nuclei (%),[9],18%
same,Population Tubulin-Different-Phenotype (%),[9],22%
same,Total Cell Count,[9],147
same,Population Apoptotic (%),[10],42%
same,Population Fragmented Nuclei (%),[10],30%
same,Population Healthy Nuclei (%),[10],55%
same,Population Hoechst High Intensity Objects (%),[10],4%
same,Population Membrane Permeable-Phenotype (%),[10],5%
same,Population Mitochondria Different-Phenotype (%),[10],0%
same,Population Mitotic Cells (%),[10],57%
same,Population Normal (%),[10],95%
same,Population Pyknosed Nuclei (%),[10],13%
same,Population Tubulin-Different-Phenotype (%),[10],40%
same,Total Cell Count,[10],163
same,Population Apoptotic (%),[11],60%
same,Population Fragmented Nuclei (%),[11],29%
same,Population Healthy Nuclei (%),[11],56%
same,Population Hoechst High Intensity Objects (%),[11],7%
same,Population Membrane Permeable-Phenotype (%),[11],1%
same,Population Mitochondria Different-Phenotype (%),[11],1%
same,Population Mitotic Cells (%),[11],40%
same,Population Normal (%),[11],92%
same,Population Pyknosed Nuclei (%),[11],13%
same,Population Tubulin-Different-Phenotype (%),[11],22%
same,Total Cell Count,[11],159
same,Population Apoptotic (%),[12],38%
same,Population Fragmented Nuclei (%),[12],48%
same,Population Healthy Nuclei (%),[12],38%
same,Population Hoechst High Intensity Objects (%),[12],2%
same,Population Membrane Permeable-Phenotype (%),[12],10%
same,Population Mitochondria Different-Phenotype (%),[12],5%
same,Population Mitotic Cells (%),[12],61%
same,Population Normal (%),[12],98%
same,Population Pyknosed Nuclei (%),[12],12%
same,Population Tubulin-Different-Phenotype (%),[12],57%
same,Total Cell Count,[12],150
CCCCCCNC(=O)Nc1ccc(S(=O)(=O)Nc2ccc(CCNC[C@H](O)COc3ccc(O)cc3)cc2)cc1 [L-755507],Population Apoptotic (%),[1],40%
same,Population Fragmented Nuclei (%),[1],27%
same,Population Healthy Nuclei (%),[1],59%
same,Population Hoechst High Intensity Objects (%),[1],1%
same,Population Membrane Permeable-Phenotype (%),[1],3%
same,Population Mitochondria Different-Phenotype (%),[1],6%
same,Population Mitotic Cells (%),[1],60%
same,Population Normal (%),[1],98%
same,Population Pyknosed Nuclei (%),[1],12%
same,Population Tubulin-Different-Phenotype (%),[1],34%
same,Total Cell Count,[1],198
same,Population Apoptotic (%),[2],46%
same,Population Fragmented Nuclei (%),[2],21%
same,Population Hoechst High Intensity Objects (%),[2],3%
same,Population Mitochondria Different-Phenotype (%),[2],3%
same,Population Mitotic Cells (%),[2],53%
same,Population Normal (%),[2],96%
same,Population Pyknosed Nuclei (%),[2],19%
same,Population Tubulin-Different-Phenotype (%),[2],36%
same,Total Cell Count,[2],160
same,Population Apoptotic (%),[3],45%
same,Population Fragmented Nuclei (%),[3],17%
same,Population Healthy Nuclei (%),[3],72%
same,Population Hoechst High Intensity Objects (%),[3],5%
same,Population Membrane Permeable-Phenotype (%),[3],0%
same,Population Mitochondria Different-Phenotype (%),[3],10%
same,Population Mitotic Cells (%),[3],54%
same,Population Normal (%),[3],94%
same,Population Pyknosed Nuclei (%),[3],10%
same,Population Tubulin-Different-Phenotype (%),[3],47%
same,Total Cell Count,[3],218
same,Population Apoptotic (%),[4],42%
same,Population Fragmented Nuclei (%),[4],34%
same,Population Healthy Nuclei (%),[4],48%
same,Population Membrane Permeable-Phenotype (%),[4],1%
same,Population Mitochondria Different-Phenotype (%),[4],19%
same,Population Mitotic Cells (%),[4],57%
same,Population Pyknosed Nuclei (%),[4],17%
same,Population Tubulin-Different-Phenotype (%),[4],64%
same,Total Cell Count,[4],172
same,Population Apoptotic (%),[5],31%
same,Population Fragmented Nuclei (%),[5],26%
same,Population Healthy Nuclei (%),[5],63%
same,Population Hoechst High Intensity Objects (%),[5],1%
same,Population Membrane Permeable-Phenotype (%),[5],0%
same,Population Mitochondria Different-Phenotype (%),[5],3%
same,Population Mitotic Cells (%),[5],68%
same,Population Normal (%),[5],98%
same,Population Pyknosed Nuclei (%),[5],9%
same,Population Tubulin-Different-Phenotype (%),[5],27%
same,Total Cell Count,[5],196
same,Population Apoptotic (%),[6],39%
same,Population Healthy Nuclei (%),[6],59%
same,Population Hoechst High Intensity Objects (%),[6],2%
same,Population Membrane Permeable-Phenotype (%),[6],3%
same,Population Mitochondria Different-Phenotype (%),[6],12%
same,Population Mitotic Cells (%),[6],60%
same,Population Normal (%),[6],97%
same,Population Pyknosed Nuclei (%),[6],13%
same,Population Tubulin-Different-Phenotype (%),[6],44%
same,Total Cell Count,[6],176
same,Population Apoptotic (%),[7],72%
same,Population Fragmented Nuclei (%),[7],21%
same,Population Healthy Nuclei (%),[7],70%
same,Population Hoechst High Intensity Objects (%),[7],8%
same,Population Membrane Permeable-Phenotype (%),[7],0%
same,Population Mitochondria Different-Phenotype (%),[7],8%
same,Population Mitotic Cells (%),[7],27%
same,Population Normal (%),[7],91%
same,Population Pyknosed Nuclei (%),[7],8%
same,Population Tubulin-Different-Phenotype (%),[7],38%
same,Total Cell Count,[7],232
same,Population Apoptotic (%),[8],50%
same,Population Fragmented Nuclei (%),[8],38%
same,Population Healthy Nuclei (%),[8],51%
same,Population Hoechst High Intensity Objects (%),[8],4%
same,Population Membrane Permeable-Phenotype (%),[8],3%
same,Population Mitochondria Different-Phenotype (%),[8],19%
same,Population Mitotic Cells (%),[8],50%
same,Population Normal (%),[8],95%
same,Population Pyknosed Nuclei (%),[8],9%
same,Population Tubulin-Different-Phenotype (%),[8],65%
same,Total Cell Count,[8],168
same,Population Apoptotic (%),[9],62%
same,Population Fragmented Nuclei (%),[9],28%
same,Population Healthy Nuclei (%),[9],63%
same,Population Hoechst High Intensity Objects (%),[9],3%
same,Population Membrane Permeable-Phenotype (%),[9],0%
same,Population Mitochondria Different-Phenotype (%),[9],4%
same,Population Mitotic Cells (%),[9],37%
same,Population Normal (%),[9],96%
same,Population Pyknosed Nuclei (%),[9],8%
same,Population Tubulin-Different-Phenotype (%),[9],31%
same,Total Cell Count,[9],201
same,Population Apoptotic (%),[10],53%
same,Population Fragmented Nuclei (%),[10],33%
same,Population Healthy Nuclei (%),[10],58%
same,Population Hoechst High Intensity Objects (%),[10],4%
same,Population Membrane Permeable-Phenotype (%),[10],1%
same,Population Mitochondria Different-Phenotype (%),[10],6%
same,Population Mitotic Cells (%),[10],46%
same,Population Normal (%),[10],95%
same,Population Tubulin-Different-Phenotype (%),[10],33%
same,Total Cell Count,[10],170
same,Population Apoptotic (%),[11],79%
same,Population Fragmented Nuclei (%),[11],19%
same,Population Healthy Nuclei (%),[11],69%
same,Population Hoechst High Intensity Objects (%),[11],6%
same,Population Membrane Permeable-Phenotype (%),[11],1%
same,Population Mitochondria Different-Phenotype (%),[11],8%
same,Population Mitotic Cells (%),[11],20%
same,Population Normal (%),[11],93%
same,Population Pyknosed Nuclei (%),[11],10%
same,Population Tubulin-Different-Phenotype (%),[11],49%
same,Total Cell Count,[11],240
same,Population Apoptotic (%),[12],71%
same,Population Fragmented Nuclei (%),[12],42%
same,Population Healthy Nuclei (%),[12],53%
same,Population Hoechst High Intensity Objects (%),[12],3%
same,Population Membrane Permeable-Phenotype (%),[12],5%
same,Population Mitochondria Different-Phenotype (%),[12],11%
same,Population Mitotic Cells (%),[12],28%
same,Population Normal (%),[12],96%
same,Population Pyknosed Nuclei (%),[12],3%
same,Population Tubulin-Different-Phenotype (%),[12],55%
same,Total Cell Count,[12],184
